Sampled rows, rich in hits. Any-hit rate of the full collection: about 2%.
FGF22 binding: binders of recombinant human FGF22 by thermal shift; Q9HCT0; SYPRO orange fluorescence; percent of sucrose octasulfate shift, DMSO zero; activity (Tm shift, normalised), % at 9.99 µM; 340,000 compounds, 1.5% hits;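 active = mean Tm shift, scaled 0 neutral to 100 positive control, at about 1.3% or above, every replicate too, limit read from the data; inconclusive = no clear call, values can overlap the other calls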
Target sequence (Q9HCT0 whole entry, looked up): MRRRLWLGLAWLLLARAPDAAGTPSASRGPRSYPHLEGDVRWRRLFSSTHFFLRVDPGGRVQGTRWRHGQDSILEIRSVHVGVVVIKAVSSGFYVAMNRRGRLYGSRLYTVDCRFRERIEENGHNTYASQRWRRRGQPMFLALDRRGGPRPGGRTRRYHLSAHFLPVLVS
MT1-MMP act inh: MT1-MMP (human) activation inhibition; P50281; HT1080 RFP-PRO-GFP cells, GFP/RFP ratio fluorescence, overnight; percent of plate control window, DMSO zero; GFP/RFP ratio change, % at 20 µM; 360,000 compounds, 0.061% hits; AID 651647;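 active = GFP/RFP ratio change of at least 30% with cell ATP level not reduced by more than half and red fluorescence within 50% of control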
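Assay system: HT1080 RFP-PRO-GFP cells | Dosing: 20 µM single dose, 1% DMSO | Incubation: Cells overnight before dosing, compound overnight, 37 °C, 5% CO2 | Evaluation: GFP/RFP fluorescence ratio | Control set: DMSO-only wells and HT1080 RFP-L50D-GFP cell wells as references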
VLA-4 inh: inhibition in a human VLA-4 binding assay | AID 2557 | 330,000 compounds, 0.2% hits | inhibition, % (about 7 µM as worked out from the volumes in the protocol) | P13612 | VLA-4 expressing cells, ligand binding flow cytometry; in the data active = inhibition above about 50%
ABCB6 inh 2: blocks the human ABCB6 transporter. K562-ABCB6 porphyrin accumulation, flow cytometry, 1 h; stronger effect = lower value. fluorescence ratio to DMSO, % at 10 µM. 360,000 compounds, 0.19% hits. AID 602162;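 active = fluorescence ratio to DMSO below 75%, the collection mean minus 3 SD; inconclusive = too few cells collected in the well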;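 also: signal is porphyrin accumulated inside mitochondria; 100% equals median channel fluorescence of DMSO control wells; lower ratio means ABCB6 inhibition with less porphyrin fluorescence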
Granule exo inh: lytic granule exocytosis inhibition | TALL-104 LAMP-1 surface exposure, flow cytometry; cells stimulated with thapsigargin and PMA | inhibition, % at 10 µM | 360,000 compounds, 0.66% hits | AID 651702;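 active = inhibition above about 55%, limit read from the data; inconclusive = no clear call, values can overlap the other calls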
DAGLB inhibitor: diacylglycerol lipase beta (human) inhibition | Q8NCG7 | HEK293T DAGLB membrane lysate, EnzChek fluorogenic substrate | 340,000 compounds, 0.059% hits | inhibition, % at 5.17 µM; in the data active = inhibition above about 34%;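 also: 0% = enzyme with vehicle and 100% = wells lacking enzyme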
Starred values were filed as active, the others as inactive; ? = inconclusive; · = no result shown.

SMILES | FGF22 binding | MT1-MMP act inh | VLA-4 inh | ABCB6 inh 2 | Granule exo inh | DAGLB inhibitor
CN1CCC(=NNC(=O)C(=O)Nc2ccccc2F)CC1 | 42.9* | 6.1 | 6.4 | 95.0 | -1.1 | 1.8
COC(=O)c1nnc(-c2ccccc2)nc1OC | · | -3.1 | -5.3 | 97.0 | -0.5 | -0.3
O=C(NCCc1ccccc1)C(=O)c1c(-c2ccccc2)cc2ccccn12 | · | 3.1 | 24.7 | 96.0 | 6.3 | -2.3
c1ccc(-n2cc(CN3CCCC3)c(-c3ccc4c(c3)OCO4)n2)cc1 | 43.2* | -1.0 | 6.0 | 96.0 | -1.6 | 0.3
COc1ccc(Nc2nc3ccccc3nc2NS(=O)(=O)c2cccs2)cc1 | · | 2.3 | -5.4 | 101.0 | -2.0 | 8.1
Cc1ccc(C(=O)N/C(=C\c2ccc(-c3ccccc3[N+](=O)[O-])o2)C(=O)NCCCN2CCOCC2)cc1 | -0.5 | -2.1 | 5.5 | 94.0 | 91.1* | -0.3
Cc1oc(-c2ccccc2F)nc1CS(=O)CC(=O)NCc1ccccn1 (centres undefined) | 44.1* | -2.1 | 10.1 | 102.0 | 2.6 | 0.5
Cc1ccc2nc(COc3ccc(Cl)cc3)cc(=O)n2c1 | 43.4* | 4.1 | -6.7 | 98.0 | -0.5 | -1.0
O=C(Oc1ccc(Br)cc1)c1n[nH]c(=O)c2ccccc12 | 43.1* | 4.4 | 15.6 | 95.0 | -1.9 | 0.1
O=C(C[C@H]1C/C=C\C[C@H](NC(=O)OCC2c3ccccc3-c3ccccc32)C(=O)OC[C@H]2CCCN2C1=O)NCCO | -0.1 | 2.4 | -3.6 | 99.0 | 59.0* | -5.4
Cc1ccsc1/C=C1/NC(=O)N(Cc2ccc(F)cc2)C1=O | 43.2* | 7.1 | -3.1 | 105.0 | -3.8 | 3.4
O=C(CC1SCCNC1=O)Nc1ccc(F)c(Cl)c1 (centres undefined) | 0.1 | 5.1 | 5.6 | 103.0 | 4.7 | -1.3
COc1ccc(-n2nnnc2SCC(=O)N(C)C2CCS(=O)(=O)C2)cc1 (centres undefined) | 43.3* | 1.1 | -19.1 | 100.0 | -2.8 | 2.3
COc1ccc(S(=O)(=O)N(C)C[C@H]2OCc3cnnn3CCCC(=O)N([C@@H](C)CO)C[C@@H]2C)cc1 | -0.6 | · | · | · | · | ·
C(=C1c2ccccc2-c2ccccc21)c1ccccn1 | 43.2* | 2.0 | · | 102.0 | -13.7 | -5.2
CC1(C)CC(=O)C=C(c2ccccc2-c2ccc3cc[nH]c3c2)C1=O | 43.4* | -0.2 | · | 107.0 | -5.5 | 0.2
CC(=O)Nc1ccc2c(c1)Cc1ccc(Cl)cc1-2 | 0.1 | 3.2 | · | 96.0 | -0.7 | -1.0
COCC(=O)N(C)C[C@@H]1Oc2cc(C#CCC(C)C)ccc2S(=O)(=O)N([C@@H](C)CO)C[C@H]1C | 0.1 | · | · | · | · | ·
Cc1nnc(SCC(=O)NCc2ccc3c(c2)OCO3)n1C | 43.4* | -5.3 | 5.2 | 104.0 | -3.8 | -1.6
CC(=O)N(C)C[C@@H]1Oc2cc(C#CC(C)(C)O)ccc2S(=O)(=O)N([C@H](C)CO)C[C@@H]1C | -0.4 | · | · | · | · | ·
CSc1nnc(CNS(=O)(=O)c2ccc(Br)cc2)n1C | 0.2 | -0.1 | 10.2 | 102.0 | -15.6 | 1.6
C[C@H]1CN([C@@H](C)CO)C(=O)c2cc(C3=CCCCC3)cnc2O[C@H]1CN(C)Cc1ccc(C(=O)O)cc1 | -0.3 | · | · | · | · | ·
O=C(O)Cc1sc(Nc2ccc(Cl)cc2)nc1-c1cccs1 | 1.4* | · | · | · | · | ·
Cc1ccccc1NS(=O)(=O)c1ccc(S(=O)(=O)N2CCCC2)cc1 | -0.2 | 2.5 | · | 99.0 | 7.4 | 1.2
NN(Cc1ccccc1)C(=S)Nc1ccc(Cl)c(Cl)c1 | -0.1 | -0.8 | -11.9 | 95.0 | 61.1* | -8.5
SMILES | FGF22 binding | MT1-MMP act inh | VLA-4 inh | ABCB6 inh 2 | Granule exo inh | DAGLB inhibitor
CCCNC(=O)COC(=O)c1ccc(S(=O)(=O)N2CCCC2)cc1 | 43.9* | 9.3 | 7.1 | 100.0 | 5.1 | 0.6
CCOc1ccc(NC(=O)CN(C)C(=O)c2cc([N+](=O)[O-])ccc2N2CCCCC2)cc1OCC | -0.6 | 2.6 | -5.4 | 102.0 | 1.4 | -2.7
Cc1nc2[nH]c(=S)n(C)c(=O)c2nc1C | -0.3 | -1.1 | -6.4 | 105.0 | -4.5 | -0.4
CN(C)c1nc(SCC(=O)Nc2ccc(Cl)c(Cl)c2)nc(N2CCOCC2)n1 | 42.2 | 2.3 | 6.3 | 97.0 | 73.9* | -3.3
Cn1c(=O)[nH]c(=O)c2cc(C(=O)c3cc(F)ccc3O)cnc21 | 43.0* | 0.0 | -0.8 | 93.0 | -2.4 | 1.1
Cc1ccc(S(=O)(=O)Nc2ccc(S(=O)(=O)Nc3cc(C)nc(C)n3)cc2)cc1 | 43.4* | 3.4 | 20.1 | 94.0 | 1.9 | 1.1
COc1ccc(CCNC(=O)c2ccc([N+](=O)[O-])cc2)cc1 | -0.2 | 1.3 | 23.5 | 93.0 | -7.1 | 0.7
COc1ccc(C(=O)N/C(=C\c2cn(C)c3ccccc23)C(=O)OCCN(C)C)cc1 | 27.9* | 0.4 | 2.0 | 100.0 | 10.8 | 1.5
CC(=O)N1CCCc2cc(S(=O)(=O)Nc3ccccc3C)ccc21 | 43.5* | 0.8 | 6.0 | 99.0 | -14.9 | -4.1
CCCNC(=O)N[C@@H]1CC[C@H](CC(=O)N2CCN(C)CC2)O[C@@H]1CO | -0.1 | · | · | · | · | ·
Brc1ccc2c(c1)-c1ccccc1C1=NCCN12 | 43.4* | 6.4 | · | 92.0 | -7.8 | -8.8
CC(C)Cn1c(N)c(C(=O)CSc2ccccc2)c(=O)n(C)c1=O | 0.2 | -10.0 | 2.5 | 92.0 | 1.3 | -0.9
O=C(COC(=O)Cn1cnc2ccccc21)Nc1cc2c(cc1Cl)C(=O)c1ccccc1C2=O | 44.1* | 2.3 | -2.4 | 98.0 | -1.9 | 5.6
O=C(c1ccccc1F)N(Cc1cccnc1)Cc1cc2cc3c(cc2[nH]c1=O)OCCO3 | 43.0* | 0.3 | -8.3 | 98.0 | 0.8 | 0.1
CN1CCN(C(=S)NC(=O)/C=C/c2ccccc2)CC1 | · | 1.3 | -3.9 | 98.0 | -5.6 | -0.1
CC(=O)c1ccc(OCc2cccc(C(F)(F)F)c2)cc1O | 43.1* | -1.7 | 4.0 | 94.0 | 0.2 | -12.1
Cc1nc(Oc2ccccc2)c2ccccc2n1 | · | 0.4 | 13.8 | 97.0 | 0.5 | -2.3
c1cc(CNCC2CCCO2)ccn1 (centres undefined) | 43.0* | -0.1 | 2.0 | 102.0 | 12.2 | -1.5
COc1ccc([C@H]2C[C@@H](O)[C@H](n3cc(COC(=O)c4ccccc4)nn3)CN2C(=O)c2cccs2)cc1 | 43.3* | 2.8 | · | 105.0 | -5.0 | 0.2
O=[N+]([O-])c1ccc(/C=N/N=C/c2ccc([N+](=O)[O-])o2)o1 | 42.8 | -36.1 | · | 199.0 | 62.6* | 2.0
CCS(=O)(=O)c1nc(S(=O)(=O)c2ccc(Cl)cc2)c(NCCCN2CCOCC2)s1 | -0.5 | 0.8 | 3.6 | 96.0 | 1.9 | 1.4
CC1(C)CC(NC(=O)c2sc3cc(Cl)ccc3c2Cl)CC(C)(C)N1 | 43.4* | -2.0 | 22.7 | 99.0 | 33.3 | -0.9
O=C(C[C@@H]1CC[C@H]2[C@@H](COC[C@@H](O)CN2CC2CCCCC2)O1)NCc1ccc(Cl)cc1 | -0.1 | · | · | · | · | ·

Screening data: PubChem BioAssay, several laboratories
